Drawing on ChEMBL document CHEMBL5705901, “Exploiting selective BCL-2 family inhibitors to dissect cell survival dependencies and define improved strategies for cancer therapy” (Sci Transl Med, 2015), this text covers Activity, TGI and Activity_index for three molecules.

Calls of active or inactive are those of the source. The calls are words filed in the database; no cut-off is given here.

Data set [1] relates to A549. Description: Antitumor activity against 3 times passaged human A549 cells xenografted in po dosed SCID mouse assessed as tumor growth delay relative to control. The format is functional.
Data set [2] relates to A549. The data set can be described thus: Synergistic antitumor activity against 3 times passaged human A549 cells xenografted in po dosed SCID mouse assessed as tumor growth delay in presence of docetaxel relative to control. The format is functional. In a few lines: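 Xenografts dosed with oral inhibitor plus intravenous docetaxel. TGImax = 100(1 − Tv/Cv), from mean treated and control tumor volumes; TGD = 100(T/C − 1), from median times to reach 1 cm3. Group size 5 mice (NCI-H747, A549-FP3, EBC-1, OVCAR-5), 8 (NCI-H358), 10 (NCI-H1650).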

In data set [3] the test system is NCI-H358. Description: Antitumor activity against human NCI-H358 cells xenografted in po dosed SCID mouse assessed as maximum tumor growth inhibition relative to control. The class given is functional.
Data set [4] concerns NCI-H747. Description: Antitumor activity against human NCI-H747 cells xenografted in po dosed SCID-bg mouse assessed as maximum tumor growth inhibition relative to control. The class given is functional.
Data set [5] in a line: Toxicity in po dosed SCID-bg mouse assessed as tolerance. The conditions noted are these: in vivo. The class given is organism-based.
Data set [6] has as its system MDA-MB-231. The data set can be described thus: Antitumor activity against LC3 positive human MDA-MB-231 cells xenografted in SCID mouse assessed as tumor growth delay at 25 mg/kg, po administered daily for 14 days relative to control. The class given is functional. Conditions: time 14 day. The essentials: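 MDA-MB-231 LC3 metastatic breast cancer xenograft, 10 mice per group, with a vehicle control. Dosing: oral agent 25 mg/kg daily for 14 days; docetaxel 7.5 mg/kg iv once; combination gives both regimens. Mean tumor volumes tracked. TGImax = 100(1 − Tv/Cv) from mean treated vs control volumes. TGD = 100(T/C − 1) from median times to reach 1 cm3.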

Data set [7] relates to NCI-H460. Description: Synergistic antiproliferative activity against human NCI-H460 cells assessed as reduction in cell viability by measuring bliss sum score incubated for 72 hrs in presence of docetaxel by CellTiter-Glo cell vaibility assay. The format is functional.
The nature of data set [8]: Antagonistic antiproliferative activity against […] (unknown origin) cells assessed as reduction in cell viability by measuring bliss sum score incubated for 72 hrs in presence of docetaxel by CellTiter-Glo cell vaibility assay. The class given is functional.
Data set [9] relates to NCI-H146. Description: Induction of apoptosis in Bcl-xl dependent human NCI-H146 cells assessed as accumulation of caspase-dependent sub G0-G1 DNA content upto 5000 nM incubated for 24 hrs by fluorescence-activated cell sorting analysis. The format is functional, cell-based. In a few lines: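 NCI-H146 cells were preincubated for 1 h with or without the caspase inhibitor Z-VAD-fmk (75 μM). They were then exposed to increasing concentrations for 24 h. Sub-G0-G1 DNA content was measured by fluorescence-activated cell sorting.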

Data set [10] relates to SK-BR-3. The data set can be described thus: Synergistic antiproliferative activity against human SK-BR-3 cells assessed as reduction in cell viability by measuring bliss sum score incubated for 72 hrs in presence of docetaxel by CellTiter-Glo cell vaibility assay. The class given is functional.
Data set [11] relates to MDA-MB-436. The data set can be described thus: Antagonistic antiproliferative activity against human MDA-MB-436 cells assessed as reduction in cell viability by measuring bliss sum score incubated for 72 hrs in presence of docetaxel by CellTiter-Glo cell vaibility assay. The format is functional.
Data set [12] concerns NCI-H146. Description: Induction of apoptosis in Bcl-xl dependent human NCI-H146 cells assessed as caspase 3/7 activation at 1 to 667 nM incubated for 4 hrs by immunoblot analysis. The class given is functional, cell-based. Conditions: dose 1-667 nM. In a few lines: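 NCI-H146 cells were incubated with increasing concentrations for 4 h, and caspase-3/7 activation was measured. Values are the mean of triplicate experiments ± SD.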

Data set [13] deals with NCI-H1975. The data set can be described thus: Synergistic antiproliferative activity against human NCI-H1975 cells assessed as reduction in cell viability by measuring bliss sum score incubated for 72 hrs in presence of docetaxel by CellTiter-Glo cell vaibility assay. The format is functional.
Data set [14] concerns OVCAR-5. Description: Synergistic antiproliferative activity against human OVCAR-5 cells assessed as reduction in cell viability by measuring bliss sum score incubated for 72 hrs in presence of docetaxel by CellTiter-Glo cell vaibility assay. The format is functional.
The subject of data set [15] is LXFL 529. The data set can be described thus: Synergistic antiproliferative activity against human LXFL 529 cells assessed as reduction in cell viability by measuring bliss sum score incubated for 72 hrs in presence of docetaxel by CellTiter-Glo cell vaibility assay. The class given is functional.
In data set [16] the test system is ZR-75-30. Description: Antagonistic antiproliferative activity against human ZR-75-30 cells assessed as reduction in cell viability by measuring bliss sum score incubated for 72 hrs in presence of docetaxel by CellTiter-Glo cell vaibility assay. The format is functional.
Data set [17] concerns NCI-H146. Description: Induction of apoptosis in Bcl-xl dependent human NCI-H146 cells assessed as cytochrome C release from mitochondria at 0.1 to 1000 nM incubated for 4 hrs by immunoblot analysis. The class given is functional, cell-based. Conditions: dose 0.1-1000 nM. In a few lines:
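NCI-H146 cells were treated for 4 h with increasing concentrations. Mitochondrial and cytosolic fractions were separated, and cytochrome c in each was determined by immunoblotting.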

Data set [18] has as its system A549. Description: Synergistic antiproliferative activity against human A549 cells assessed as reduction in cell viability by measuring bliss sum score incubated for 72 hrs in presence of docetaxel by CellTiter-Glo cell vaibility assay. The format is functional.
The test system of data set [19] is T47D. Description: Induction of apoptosis in human T47D cells assessed as accumulation of cells with sub-G0-G1 DNA content at 1 uM incubated for 48 hrs in presence of docetaxel by flow cytometric analysis. The format is functional, cell-based.
The test system of data set [20] is HCC1500. Description: Induction of apoptosis in human HCC1500 cells assessed as accumulation of cells with sub-G0-G1 DNA content at 1 uM incubated for 48 hrs in presence of docetaxel by flow cytometric analysis. The class given is functional, cell-based.
Data set [21] concerns SK-BR-3. The data set can be described thus: Induction of apoptosis in human SK-BR-3 cells assessed as accumulation of cells with sub-G0-G1 DNA content at 1 uM incubated for 48 hrs in presence of docetaxel by flow cytometric analysis. The class given is functional, cell-based.
Data set [22] has as its system ZR-75-1. The data set can be described thus: Induction of apoptosis in human ZR-75-1 cells assessed as poly(ADP-ribose) polymerase cleavage incubated for 48 hrs in presence of docetaxel by immunoblot analysis. The class given is functional, cell-based.
The test system of data set [23] is MDA-MB-231. The data set can be described thus: Induction of apoptosis in human MDA-MB-231 cells assessed as accumulation of cells with sub-G0-G1 DNA content at 1 uM incubated for 48 hrs in presence of docetaxel by flow cytometric analysis. The format is functional, cell-based.
The test system of data set [24] is HCC1395. Description: Induction of apoptosis in human HCC1395 cells assessed as accumulation of cells with sub-G0-G1 DNA content at 1 uM incubated for 48 hrs in presence of docetaxel by flow cytometric analysis. The format is functional, cell-based.
In data set [25] the test system is HCC1143. The data set can be described thus: Induction of apoptosis in human HCC1143 cells assessed as accumulation of cells with sub-G0-G1 DNA content at 1 uM incubated for 48 hrs in presence of docetaxel by flow cytometric analysis. The format is functional, cell-based.
The test system of data set [26] is HCC1806. The data set can be described thus: Induction of apoptosis in human HCC1806 cells assessed as accumulation of cells with sub-G0-G1 DNA content at 1 uM incubated for 48 hrs in presence of docetaxel by flow cytometric analysis. The format is functional, cell-based.

Consider `Cc1c(-c2ccc(N3CCc4cccc(C(=O)Nc5nc6ccccc6s5)c4C3)nc2C(=O)O)cnn1CC12CC3CC(CC(C3)C1)C2`, for which the Activity in data set [1] is on record as 108%; in data set [2], 131%; in data set [5], “Non-Toxic”; in data set [6], 55%. Also, the tumour growth inhibition (TGI) in data set [3] was 62%; in data set [4], 50%.

In the case of `CN(C)CC#Cc1ccc(OCCCc2sc(N3CCc4cccc(C(=O)Nc5nc6ccccc6s5)c4C3)nc2C(=O)O)c(F)c1` [A-1155463], the Activity_index in data set [7] is recorded as 105; in data set [8] it was -269; in [10], 101; in data set [11], -96; in data set [13] it was 6; in data set [14] it was 706. Besides, the Activity_index is on record as 734 in data set [15], -265 in data set [16] and 137 in data set [18]. Also, the result in data set [9], in data set [12] and in data set [17] was Active.

For the molecule `CC1(C)CCC(c2ccc(Cl)cc2)=C(CN2CCN(c3ccc(C(=O)NS(=O)(=O)c4ccc(N[C@H](CCN5CCOCC5)CSc5ccccc5)c(S(=O)(=O)C(F)(F)F)c4)cc3)CC2)C1` [NAVITOCLAX], the result in [19], in [20], in [21], in [22], in data set [23] and in data set [24] was Active. In addition, the outcome in [25] and in data set [26] was Active.
